# Measured values published in ChEMBL document CHEMBL4304743, “Discovery of ( E)- N1-(3-Fluorophenyl)- N3-(3-(2-(pyridin-2-yl)vinyl)-1 H-indazol-6-yl)malonamide (CHMFL-KIT-033) as a Novel c-KIT T670I Mutant Selective Kinase Inhibitor for Gastrointestinal Stromal Tumors (GISTs)” (J Med Chem, 2019).
# The source made the active and inactive calls. No cut-off for these calls is given here.
# How the values were obtained:
# [1] = test system: Mus musculus; assay: Inhibition of c-KIT phosphorylation at Y719 residue in tumor of human GIST5R cells xenografted in nude mouse at 100 mg/kg, po administered as single dose and measured at 2 hrs; format: functional, organism-based
# How it was run: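 Female nu/nu mice bearing subcutaneous GIST-5R xenografts (cells in Matrigel, right flank) given one oral gavage dose of 100 mg/kg in HKI suspension (0.5% methocellulose/0.4% Tween80 in ddH2O). Tumors collected over a 2 h time course; p-c-KIT, p-ERK and p-AKT assessed by Western blot; plasma drug levels monitored in parallel.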
# [2] = Selectivity ratio, ratio of inhibition of wild type TEL fused c-KIT (unknown origin) transfected in mouse BAF3 cells assessed as growth inhibition to inhibition of TEL fused c-KIT T670I mutant (unknown origin) transfected in mouse BAF3 cells assessed as growth inhibition; set-up: species or system Homo sapiens
# How it was run: (§1)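 IL-3 independent BaF3 cells stably expressing tel-c-KIT wt or tel-c-KIT T670I, grown in RPMI 1640 with 10% FBS, 2% L-glutamine, 37 °C, 5% CO2. Suspension cells at 1.5 to 5 × 10^4 cells/mL mixed with serial compound dilutions and incubated 72 h. Viability read by CCK-8 absorbance at 450 nm, normalized to DMSO; GI50 from curve fit. Selectivity is wt GI50 over T670I GI50.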
# [3] = Cmax in mouse at 10 mg/kg, po measured after 5 to 720 mins by LC-tandem mass spectrometry analysis; format: ADME, organism-based; set-up: dose 10 mg/kg, route oral; conditions: in vivo
# How it was run: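 Mice dosed 1 mg/kg i.v. or 10 mg/kg p.o.; plasma drug levels by LC-MS/MS, parameters by noncompartmental analysis; values not from triplicate testing.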
# [4] = test system: Mast/stem cell growth factor receptor Kit (Homo sapiens), P10721 [T670I]; assay: Inhibition of TEL fused c-KIT T670I mutant (unknown origin) transfected in mouse BAF3 cells assessed as growth inhibition after 72 hrs by CCK8 assay; format: cell-based
# Mast/stem cell growth factor receptor Kit (Homo sapiens), P10721 [T670I], sequence (P10721 whole entry T670I, the tested form may be a part): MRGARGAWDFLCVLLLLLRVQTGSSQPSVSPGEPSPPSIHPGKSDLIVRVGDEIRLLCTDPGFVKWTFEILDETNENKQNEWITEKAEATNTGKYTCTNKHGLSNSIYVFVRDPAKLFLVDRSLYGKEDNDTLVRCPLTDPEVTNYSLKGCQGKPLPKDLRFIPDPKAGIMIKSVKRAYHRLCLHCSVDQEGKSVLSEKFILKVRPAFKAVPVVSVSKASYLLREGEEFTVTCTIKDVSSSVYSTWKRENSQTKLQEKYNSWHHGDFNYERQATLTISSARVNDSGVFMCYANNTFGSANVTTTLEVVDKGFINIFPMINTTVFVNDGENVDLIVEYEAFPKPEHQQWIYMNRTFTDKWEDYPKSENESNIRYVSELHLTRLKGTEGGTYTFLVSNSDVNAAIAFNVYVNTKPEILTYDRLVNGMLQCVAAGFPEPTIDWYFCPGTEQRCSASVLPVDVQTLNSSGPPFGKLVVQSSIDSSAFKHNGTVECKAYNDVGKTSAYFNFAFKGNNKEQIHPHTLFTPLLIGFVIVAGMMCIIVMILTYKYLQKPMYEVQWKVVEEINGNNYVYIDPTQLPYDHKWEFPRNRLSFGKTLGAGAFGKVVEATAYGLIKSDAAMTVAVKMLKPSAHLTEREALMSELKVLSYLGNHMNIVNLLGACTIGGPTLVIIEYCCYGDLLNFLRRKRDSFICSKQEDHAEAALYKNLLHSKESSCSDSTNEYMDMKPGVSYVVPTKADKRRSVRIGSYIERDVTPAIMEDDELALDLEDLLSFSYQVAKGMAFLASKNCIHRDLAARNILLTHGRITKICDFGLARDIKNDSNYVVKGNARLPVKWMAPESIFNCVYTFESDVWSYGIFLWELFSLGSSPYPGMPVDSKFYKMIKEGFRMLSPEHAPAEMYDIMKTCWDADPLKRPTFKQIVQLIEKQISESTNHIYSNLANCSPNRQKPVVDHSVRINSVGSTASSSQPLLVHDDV
# How it was run: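 Tel-c-KIT-transformed BaF3 lines (IL-3 independent) kept in RPMI 1640 with 10% FBS, 2% L-glutamine and pen/strep. Cells at 1.5 to 5 × 10^4 cells/mL mixed with graded compound and incubated 72 h at 37 °C, 5% CO2. Viability by CCK-8 absorbance at 450 nm, normalized to DMSO. GI50 from dose–response fit.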
# [5] = Antiproliferative activity against human GIST48B cells incubated for 72 hrs by CCK8 assay; format: functional
# How it was run: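 Adherent GIST cells seeded at 1.5-5 × 10^4 cells/mL and left overnight at 37 °C, 5% CO2. Medium then replaced with medium holding serial compound dilutions; 72 h incubation. Viability by CCK-8, absorbance at 450 nm, normalized to DMSO control; GI50 from dose-response fit.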
# [6] = target: Macrophage colony-stimulating factor 1 receptor (Homo sapiens, UniProt P07333); assay: Binding affinity to wild-type human partial length CSF1R (I564 to S939 residues) expressed in bacterial expression system assessed as enzyme remaining activity at 1 uM by Kinomescan assay relative to control
# Macrophage colony-stimulating factor 1 receptor, sequence (P07333 whole entry, the tested form may be a part): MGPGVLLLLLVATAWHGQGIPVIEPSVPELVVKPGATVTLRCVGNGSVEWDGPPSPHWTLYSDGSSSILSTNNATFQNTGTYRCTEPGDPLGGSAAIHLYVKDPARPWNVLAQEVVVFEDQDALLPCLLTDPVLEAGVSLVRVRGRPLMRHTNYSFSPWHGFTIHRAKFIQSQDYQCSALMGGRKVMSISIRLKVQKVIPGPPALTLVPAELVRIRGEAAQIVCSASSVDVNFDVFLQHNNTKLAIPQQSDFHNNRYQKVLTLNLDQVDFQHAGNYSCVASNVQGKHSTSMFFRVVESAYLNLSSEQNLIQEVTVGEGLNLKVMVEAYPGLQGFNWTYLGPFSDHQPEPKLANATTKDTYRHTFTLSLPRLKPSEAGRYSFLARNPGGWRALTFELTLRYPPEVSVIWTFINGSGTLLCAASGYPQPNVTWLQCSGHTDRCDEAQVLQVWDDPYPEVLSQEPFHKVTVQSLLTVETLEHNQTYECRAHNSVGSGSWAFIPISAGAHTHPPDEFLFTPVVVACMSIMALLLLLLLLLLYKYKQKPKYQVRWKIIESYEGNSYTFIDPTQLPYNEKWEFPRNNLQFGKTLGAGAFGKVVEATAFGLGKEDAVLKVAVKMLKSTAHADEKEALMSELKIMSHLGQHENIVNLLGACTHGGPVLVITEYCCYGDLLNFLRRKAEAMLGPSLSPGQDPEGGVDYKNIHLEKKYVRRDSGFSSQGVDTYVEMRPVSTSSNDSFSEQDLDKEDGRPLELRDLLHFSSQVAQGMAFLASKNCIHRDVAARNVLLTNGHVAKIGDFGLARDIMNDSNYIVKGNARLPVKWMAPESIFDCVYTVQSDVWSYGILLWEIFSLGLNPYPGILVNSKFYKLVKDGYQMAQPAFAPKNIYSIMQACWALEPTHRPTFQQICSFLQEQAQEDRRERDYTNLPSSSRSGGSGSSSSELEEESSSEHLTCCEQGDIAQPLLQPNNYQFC
# How it was run: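 KINOMEscan competition binding panel of 468 kinases and mutants, compound at 1 μM; binding reported as percent of control.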
# [7] = target: T1, Mast/stem cell growth factor receptor Kit (Homo sapiens, UniProt P10721); assay: Inhibition of wild type c-KIT phosphorylation at Y703 residue in human COLO320DM cells after 2 hrs by Western blot analysis; format: cell-based
# T1 sequence (P10721 whole entry, the tested form may be a part): as the sequence (P10721 whole entry T670I, the tested form may be a part) above, with I670T counted along it
# [8] = test system: Mast/stem cell growth factor receptor Kit (Homo sapiens), P10721 [V559D,T670I]; assay: Binding affinity to human partial length c-KIT V559D/T670I double mutant (Y545 to D952 residues) expressed in bacterial expression system assessed as enzyme remaining activity at 1 uM by Kinomescan method relative to control
# Mast/stem cell growth factor receptor Kit (Homo sapiens), P10721 [V559D,T670I], sequence (P10721 whole entry V559D/T670I, the tested form may be a part): as the sequence (P10721 whole entry T670I, the tested form may be a part) above, with V559D counted along it
# How it was run: (§2)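 KINOMEscan binding profile (DiscoverX) run at 1 μM against a panel of 468 kinases and mutants. Read-out is percent of control (%Ctrl) remaining bound.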
# [9] = test system: GISTT1; assay: Induction of apoptosis in human GISTT1 cells harboring c-KIT 560 to 578 deletion/T670I double mutant assessed as increase in cleaved PARP level after 24 hrs by Western blot analysis; format: functional, cell-based
# How it was run: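 GIST-T1-T670I cells grown in DMEM with 10% FBS, exposed to serially diluted compound for 24 h. Apoptosis read by Western blot with PARP and GAPDH antibodies.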
# [10] = species on record: Homo sapiens; assay: Selectivity ratio, ratio of IC50 for wild-type His-tagged c-KIT (unknown origin) expressed in baculovirus infected sf9 cells to IC50 for His-tagged c-KIT T670I mutant (544 to 935 residues) (unknown origin) expressed in baculovirus infected sf9 cells
# How it was run: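 Purified protein: His-tagged c-KIT wt or T670I, residues 544−935, expressed in baculovirus-infected SF9 cells. Purified by Ni-NTA then Superdex-200. Enzyme (wt 20 ng/µL, T670I 15 ng/µL) preincubated with inhibitor 60 min at room temperature. Then ATP/substrate added (50 µM ATP) and run 1 h at 37 °C. ADP-Glo luminescence read-out; IC50 from fitted dose–response curves.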
# [11] = target: T1, Mast/stem cell growth factor receptor Kit; assay: Inhibition of wild type TEL fused c-KIT (unknown origin) transfected in mouse BAF3 cells assessed as growth inhibition after 72 hrs by CCK8 assay; format: cell-based; conditions: baf3, 72 h; how it was run: as §1
# [12] = test system: Mast/stem cell growth factor receptor Kit (Homo sapiens), P10721 [UNDEFINED MUTATION]; assay: Inhibition of c-KIT 560 to 578 deletion/T670I double mutant in human GIST5R cells assessed as reduction in S6 phosphorylation at S235/S236 residue at 0.1 uM to 3 uM after 1 hr by Western blot analysis; format: cell-based
# Mast/stem cell growth factor receptor Kit (Homo sapiens), P10721 [UNDEFINED MUTATION], sequence (P10721 whole entry, looked up, stated change not applied): as the sequence (P10721 whole entry T670I, the tested form may be a part) above, with I670T counted along it
# How it was run: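 Serial compound dilutions applied for 1 h to GIST-T1, GIST-T1-T670I (CRISPR/Cas9 T670I knock-in, clone confirmed by Sanger sequencing) or GIST-5R cells in DMEM with 10% FBS. Cells then lysed and phospho-proteins detected by standard Western blotting.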
# [13] = MRT (0 to infinity) in Sprague-Dawley rat at 10 mg/kg, po measured after 5 to 720 mins by LC-tandem mass spectrometry analysis; format: ADME, organism-based; conditions: in vivo
# How it was run: (§3)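 Male Sprague–Dawley rats (190-210 g), fasted 12 h, given 1 mg/kg i.v. or 10 mg/kg p.o. in DMSO/5% glucose water (1:9). Blood sampled at 2–720 min (i.v.) or 5–720 min (p.o.). Plasma proteins precipitated with methanol using caffeine internal standard, then LC-MS/MS. Noncompartmental analysis; F = AUC0-∞ ratio corrected for dose; triplicate ±SD.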
# [14] = test system: Mast/stem cell growth factor receptor Kit (Homo sapiens), P10721 [L576P]; assay: Binding affinity to human partial length c-KIT L576P mutant (Y545 to D952 residues) expressed in bacterial expression system assessed as enzyme remaining activity at 1 uM by Kinomescan method relative to control; how it was run: as §2
# Mast/stem cell growth factor receptor Kit (Homo sapiens), P10721 [L576P], sequence (P10721 whole entry L576P, the tested form may be a part): as the sequence (P10721 whole entry T670I, the tested form may be a part) above, with L576P, I670T counted along it
# [15] = target: T1, Mast/stem cell growth factor receptor Kit; assay: Inhibition of TEL fused wild type c-KIT (unknown origin) transfected in mouse BaF3 cells assessed as reduction in phosphorylation at Y703 residue after 2 hrs by Western blot analysis; format: cell-based
# [16] = Tmax in Sprague-Dawley rat at 1 mg/kg, iv measured after 2 to 720 mins by LC-tandem mass spectrometry analysis; format: ADME, organism-based; conditions: in vivo; how it was run: as §3
structure (smiles),measurement,setting,value
O=C(CC(=O)Nc1ccc2c(/C=C/c3ccccn3)n[nH]c2c1)Nc1cccc(F)c1,inhibition,[1],Active
same,RatioGI50,[2],26
same,Cmax,[3],1120 ng/mL
same,GI50,[4],44 nM
same,GI50,[5],> 10 µM
same,Activity,[6],0%
same,EC50,[7],1810 nM
same,Activity,[8],< 1%
same,Activity,[9],Dose-dependent effect
same,Ratio IC50,[10],12
same,GI50,[11],1150 nM
same,inhibition,[12],Active
same,MRT inf,[13],5.4 h
same,Activity,[14],< 1%
same,EC50,[15],> 1000 nM
same,Tmax,[16],1.02 min
